Measurements published in ChEMBL document CHEMBL4513216, “Probing the Open Global Health Chemical Diversity Library for Multistage-Active Starting Points for Next-Generation Antimalarials” (ACS Infect Dis, 2020).

Assay: Toxicity liver stage against HepG2, at 10uM
Assay type: cell-based
Design: test concentration 10 uM, cell line HepG2-A16-CD81EGFP
Conditions: human, HepG2-A16-CD81EGFP cells; read-out: INHIBITION
How it was run: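 Uninfected HepG2-A16-CD81EGFP cells, 3 × 10^3 per well, 1536-well, plated on prespotted compound at 10 μM final, parasite-free screening media added to match infected plates; puromycin 10 μM positive, DMSO 0.5% negative; run in parallel with 48 h PbLuc assay at 37 °C, 5% CO2; viability by CellTiter-Glo luminescence, normalized to controls.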

| SMILES | cytotoxicity at 10 µM |
| --- | --- |
| O=C(CN1CCN(C(=O)c2ccccc2)CC1)Nc1ncc(Br)cc1Br | 8.63% |
| O=C(C[C@@H]1COC[C@H]2CN(Cc3ccncc3)C[C@@H]12)N1CCCC1 | -2.3% |
| CN(C)CCCNC(=O)c1ccccc1NC(=O)c1cc(Cl)ccc1Cl | -17% |
| CN(C)c1nccc(C2CCN(C3CCCCC3O)CC2)n1 (configuration not stated) | 1.98% |
| CC(C)C(NC(=O)c1nc(N2CCOCC2)ncc1Cl)c1cccs1 (configuration not stated) | -44.3% |
| Cc1nc(-c2cccs2)ccc1C(=O)N1CCN(CCO)CC1 | -56% |
| CCC(=O)Nc1ccc(F)cc1OC | -26.1% |
| CN(CCOCC1CC1)C(=O)Nc1ccc([S+](C)[O-])cc1 (configuration not stated) | 19.4% |
| CC(C)c1noc(C(C)N2CCN(Cc3noc(C4CC4)n3)CC2)n1 (configuration not stated) | 3.01% |
| CC(C(=O)Nc1cccc(F)c1)N(C)CCN1CCOCC1 (configuration not stated) | -9.19% |
| Cc1nn(C)c(C)c1S(=O)(=O)N(CC(N)=O)CC(C)C | 10.5% |
| CC(Oc1cc(Cl)cc(Cl)c1)C(=O)NCCOCC(N)=O (configuration not stated) | -5.82% |
| CS(=O)(=O)NCCNC(=O)C1(c2ccc(F)cc2)CC1 | 1.93% |
| COCCN(CCC#N)S(=O)(=O)c1cc(F)ccc1F | -9.91% |
| NC(=O)NC(=O)CCN1CCCC1c1cccc2c1OCCO2 (configuration not stated) | -5.35% |
| O=C(CSc1ccc2c(c1)OCCO2)NS(=O)(=O)c1cc(F)ccc1F | -3.47% |
| Cc1ccc(C(O)CNC(=O)c2cccnc2O)cc1 (configuration not stated) | 11% |
| Cc1n[nH]c(C2CN(C(=O)c3ccc(Cl)o3)CCO2)n1 (configuration not stated) | -5.59% |
| Cc1cnn(CC(C)NCc2nc(-c3ccoc3)no2)c1 (configuration not stated) | 23.3% |
| Cc1nc(-c2ccsc2)ccc1C(=O)N(C)CC1CC1 | 2.83% |
| Cc1cc(C)c(CNC(=O)NC2CCOCC2)c(=O)[nH]1 | -7.05% |

| SMILES | cytotoxicity at 10 µM |
| --- | --- |
| Cc1occc1C(=O)NCCOc1ccc(C(F)(F)F)cn1 | -7.62% |
| COc1ccccc1C(C)(C)NCc1ccco1 | 5.95% |
| CS(=O)(=O)NC1CCN(C(=O)CCn2cccn2)CC1 | -7.74% |
| COCCCNS(=O)(=O)c1cc(C)sc1C | -11.6% |
| CCN(CC)S(=O)(=O)c1ccc(C(F)(F)F)cc1C#N | -13.4% |
| CC1CCN(C(=O)Cc2ccc(S(=O)(=O)C(F)F)cc2)CC1 | 2.98% |
| NC(=O)Nc1cc(Br)cnc1OCC(F)(F)F | 8.28% |
| NC(=O)c1cccc(CCNCc2cccs2)c1 | 1.68% |
| C1CCC(N2CCCN(c3nc(C4CC4)no3)CC2)C1 | -9.13% |
| CCC(=O)NC1CCCN(Cc2ccc(NC(C)=O)cc2)C1 (configuration not stated) | -47.9% |
| O=C(Nc1ccnn1Cc1ccc(Cl)cc1)C1CCS(=O)(=O)C1 (configuration not stated) | 10.9% |
| CC(CCc1ccccc1)CC(=O)NC1CCN(CC(N)=O)CC1 (configuration not stated) | 9.04% |
| CS(=O)(=O)Cc1nc(CN2CC=C(c3ccccc3)CC2)cs1 | 5.27% |
| NC(=O)C1Cn2ccnc2C2(CCN(C(=O)c3ccncc3)CC2)O1 (configuration not stated) | -103% |
| Cc1nc(CN2Cc3cn(C)nc3C(COCC3CC3)C2)cs1 (configuration not stated) | -68.9% |
| CO[C@@H]1CCN(S(=O)(=O)c2cccs2)[C@H]1Cc1ccccc1 | -78% |
| CN(C)C(=O)NC1COC2(CCN(Cc3ccco3)CC2)C1 (configuration not stated) | -72.4% |
| CC(=O)N1CCCC2(C1)CN(C(=O)c1ccncc1)CCO2 (configuration not stated) | -78.7% |
| CNC(=O)[C@@]12CCO[C@@H]1CCN(S(=O)(=O)c1cccc(F)c1)C2 | -73.8% |
| COCCN1CCC12CCN(C(=O)c1ccc3[nH]ccc3c1)C2 (configuration not stated) | -82.6% |
| CCOC1COC2(CCN(S(=O)(=O)c3cccc(C)c3)CC2)C1 (configuration not stated) | -79.8% |

| SMILES | cytotoxicity at 10 µM |
| --- | --- |
| CC1(C)C[C@H](CCNC(=O)c2ccncc2)c2ccccc2O1 | -5.55% |
| Cc1cccc(N2CCN(CCC(=O)NCc3cccnc3)CC2)c1 | -9.2% |
| C[C@H](NC(=O)c1cnc(-c2ccccc2)nc1O)C(N)=O | 7.06% |
| CNc1cc(C)nc(N2CCC3(CC2)[C@H](O)C[C@@H]3OCCN(C)C)n1 | -1.26% |
| Oc1cc(CN2CCC(O)(Cn3ccnc3)CC2)nc2c(Cl)cccc12 | -60.8% |
| COc1ncc(-c2ccc(O)cc2)c(OC)n1 | -2.42% |
| Cc1ccc(CN(Cc2ccccn2)C(=O)C2CCCCCN2C)s1 (configuration not stated) | -20.2% |
| CN(Cc1ccncn1)C(=O)c1cccc(CCC(C)(C)O)c1 | -4.27% |
| CN(Cc1nc(Cc2cccc(C(F)(F)F)c2)no1)C(C1CC1)C1CC1 | 0.92% |
| NCC1Cc2cccc(-c3ccc(O)c(F)c3)c2O1 (configuration not stated) | -40.2% |
| CN(Cc1cnc(N)nc1)C(=O)c1coc(COc2ccccc2)n1 | 1.58% |
| Cc1cc(CN2CCC(CNC(=O)Cc3ccc(F)cc3)C2)[nH]n1 (configuration not stated) | -139% |
| CC(C)[C@@H]1CN(CC(=O)NCc2ccco2)C[C@H]1NS(=O)(=O)N(C)C | 6.11% |
| C[C@@H]1CN(CC(C)(C)N2CCOCC2)CC[C@@]1(O)C1CCOCC1 | -1.71% |
| O=C(NC1CCOCC1)c1cccc(C2CCCNC2)c1 (configuration not stated) | 2.58% |
| Cc1ncccc1OC1(C(=O)NCCC2CCCN2C)CCNCC1 (configuration not stated) | 2.18% |
| O=C(COCC(F)(F)C(F)F)N1CCC2(CCCN(CC3CC3)C2=O)C1 (configuration not stated) | 4.46% |
| O=C(CN1CCCCC1)Nc1ncc(Br)cc1Br | -9.58% |
| CN(c1ccncn1)C1CC2(CCN(C(=O)c3ccsc3)C2)C1 (configuration not stated) | 4.02% |
| CCn1cnnc1CNC(=O)N1CCN(c2nccs2)CC1 | -2.72% |
| Cc1ccc(-c2nc(C(=O)N(C)C3CCN(C)CC3)cs2)c(C)c1 | -7.07% |

| SMILES | cytotoxicity at 10 µM |
| --- | --- |
| CC(C(=O)N1CCCN(Cc2ccc(C#N)cc2)CC1)n1cncn1 (configuration not stated) | 2.6% |
| Cc1cc(C)c(CNC(=O)N2CCCC2c2cccc(F)c2)c(=O)[nH]1 (configuration not stated) | 5.22% |
| CCOc1cccc2c1OCC(C(=O)NS(=O)(=O)c1ccc(Cl)s1)=C2 | -3.21% |
| Cc1nc(C)n(CC2CCCCN2c2ncnc3ccsc23)n1 (configuration not stated) | -2.04% |
| c1ncn(CC2CN(Cc3noc(C4CC4)n3)CCO2)n1 (configuration not stated) | 1.59% |
| Cc1nc(C)n(C2CCCN(C(=O)c3ccc(N(C)C)nn3)C2)n1 (configuration not stated) | 0.722% |
| Cc1ncccc1-c1cc2cccnc2n1CCCNC(=O)C(C)(C)C | 12.8% |
| Cc1ccc(CN(CCN(C)C)Cc2c(C)nc3sccn23)o1 | 3.08% |
| CCN(C(=O)c1ccc2nnc(C3CCN(C)C3)n2c1)C(C)C (configuration not stated) | -112% |
| c1cncc(CN2CCN3C[C@H](Oc4cncnc4)C[C@H]3C2)c1 | -100% |
| O=C(C1=CCCCC1)N1CCO[C@H]2[C@H](Oc3ccccn3)CC[C@@H]21 | 5.08% |
| Cc1cccc(CN2CCCC3(CCN(CC(=O)N(C)C)C3=O)C2)n1 (configuration not stated) | -119% |
| O=C(N[C@H]1CN(Cc2cccs2)[C@@H]2CCCO[C@H]12)c1cccnc1 | -5.24% |
| COC(=O)CN1CC2(CCNCC2)COc2ccccc2S1(=O)=O | -11.7% |
| Cc1ccc(CN2CCc3onc(COc4cccnc4)c3C2)s1 | 5.98% |
| c1ccc(NCc2cnc3n2CCN(CC2CCOC2)CC3)nc1 (configuration not stated) | -76.5% |
| O=C(c1ccncc1)N1CCc2ncnc(C3CC3)c2CC1 | -75.6% |
| O=C(NCc1ccco1)[C@@]12CCO[C@@H]1CCN(c1ncccn1)C2 | 0.864% |
| COc1cccc(CSC=C2Nc3ccccc3S(=O)(=O)N2)c1 | 3.7% |
